Assay results published in ChEMBL document CHEMBL4308845, “Allosteric Activation of Striatal-Enriched Protein Tyrosine Phosphatase (STEP, PTPN5) by a Fragment-like Molecule” (J Med Chem, 2019).
Calls of active or inactive are those of the source. The rule behind the calls is not given here.

Key:
[1] = target: Tyrosine-protein phosphatase non-receptor type 5 (Homo sapiens) (UniProt P54829); experiment: Binding affinity to human 15N-labeled STEP PTP domain (281 to 563 residues) expressed in Escherichia coli OD2 assessed as induction of chemical perturbation at 2 mM by 1H,15N TROSY NMR spectral analysis
Procedure, shortened: (§1)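 40 μM 15N-labelled STEP PTP domain in 20 mM Tris-d11, 100 mM NaCl, 1 mM TCEP, pH 7.4, 8% D2O, 1% DMSO-d6, 298 K. TROSY spectra used 192 transients and 64 indirect points. Binders were called by manual comparison with the protein-only reference spectrum.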

[2] = target: T1, Tyrosine-protein phosphatase non-receptor type 5 (Homo sapiens) (UniProt P54829); experiment: Binding affinity to human 15N-labeled STEP PTP domain (281 to 563 residues) expressed in Escherichia coli OD2 assessed as induction of chemical perturbation at 500 uM by 1H,15N TROSY NMR spectral analysis; procedure, shortened: as §1
T1 sequence (whole entry): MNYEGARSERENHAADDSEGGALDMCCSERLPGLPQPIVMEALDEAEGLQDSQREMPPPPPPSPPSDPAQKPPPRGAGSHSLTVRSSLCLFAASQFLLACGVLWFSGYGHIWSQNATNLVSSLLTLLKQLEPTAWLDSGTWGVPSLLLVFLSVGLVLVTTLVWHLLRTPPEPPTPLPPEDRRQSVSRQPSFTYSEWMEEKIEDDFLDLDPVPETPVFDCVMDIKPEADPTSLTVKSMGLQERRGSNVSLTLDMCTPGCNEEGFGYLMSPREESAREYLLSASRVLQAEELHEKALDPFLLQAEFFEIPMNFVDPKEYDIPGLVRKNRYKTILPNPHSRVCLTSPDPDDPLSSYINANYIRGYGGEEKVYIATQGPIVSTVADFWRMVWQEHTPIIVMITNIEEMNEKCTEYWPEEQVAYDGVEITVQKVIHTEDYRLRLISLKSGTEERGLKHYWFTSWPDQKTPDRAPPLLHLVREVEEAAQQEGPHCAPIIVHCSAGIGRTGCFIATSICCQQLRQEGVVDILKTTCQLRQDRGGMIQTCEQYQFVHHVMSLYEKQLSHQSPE

Homo sapiens [3] = species on record: Homo sapiens; experiment: Binding affinity to human STEP46 (197 to 565 residues) expressed in Escherichia coli BL21(DE3) at 250 uM by STD-NMR method
Procedure, shortened: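 Saturation was 3 s Gaussian pulse train, on-resonance −0.2 ppm, off-resonance 60 ppm. A 30 ms spin-lock suppressed protein signal, and the difference spectrum was taken.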

Homo sapiens [4] = species on record: Homo sapiens; experiment: Binding affinity to human STEP46 (197 to 565 residues) expressed in Escherichia coli BL21(DE3) at 500 uM by SYPRO Orange dye based DSF
Procedure, shortened: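 Final mix was 5 μM STEP46, 25× SYPRO Orange, 500 μM fragment, 1% DMSO in 20 mM HEPES pH 7.5, 50 mM NaCl, 1 mM TCEP, in duplicate. Samples were heated 25→95 °C at 1 °C/min, read every 0.5 °C. Tm was taken from the first-derivative minimum. ΔTm ≥0.5 °C versus DMSO counted as a hit.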

Homo sapiens [5] = species on record: Homo sapiens; experiment: Binding affinity to human STEP46 (197 to 565 residues) expressed in Escherichia coli BL21(DE3) by MST method
[6] = compound: N=C(N)Nc1cc(C2CCNCC2)cc(C(F)(F)F)c1; experiment: Activation of human STEP PTP domain (281 to 563 residues) expressed in Escherichia coli BL21(DE3) assessed as Km for substrate at 500 uM using pFyn peptide substrate after 60 mins by RapidFire MS/MS assay (reference value: 60.8 +/- 7.9 uM)
[7] = compound: N=C(N)Nc1cc(C2CCNCC2)cc(C(F)(F)F)c1; experiment: Activation of human STEP PTP domain (281 to 563 residues) expressed in Escherichia coli BL21(DE3) assessed as Kcat at 500 uM using pFyn peptide substrate after 60 mins by RapidFire MS/MS assay (reference value: 0.024 +/- 0.002 /s)

For SODIUM ORTHOVANAD, which Activity [1] is on record?
Its Activity is “Active”.

How did the Activity [2] turn out when `CC(N)Cc1cc(O)cc(C(F)(F)F)c1` (stereo not given) was run?
Its Activity is over 5 mM.

What about the Activity (Homo sapiens [3]) of the same molecule?
The Activity was “Active”.

And the Activity (Homo sapiens [4])?
Its Activity is “Active”.

What about the Activity (Homo sapiens [5]) of the same molecule?
Its Activity is “Active”.

With `CC(N)Cc1cccc(C(F)(F)F)c1` (stereo not given) as the molecule, how does the Activity [2] read?
Its Activity is “inactive”.

With `CC(N)Cc1cc(N)cc(C(F)(F)F)c1` (stereo not given) as the molecule, how does the Activity [2] read?
The Activity was “inactive”.

With `N=C(N)Nc1cccc(C(F)(F)F)c1` as the molecule, how does the Activity [2] read?
The Activity was “Active”.

B1: Tyrosine-protein phosphatase non-receptor type 5 (Homo sapiens), P54829 (protein)
chain: T1 sequence (whole entry)
With B1 as the molecule, how does the Km [6] read?
Its Km is 65.4 µM.

And the kcat [7]?
Its kcat is 0.042 s⁻¹.
